The source of these data is ChEMBL document CHEMBL4330076, “Quinazolin-2,4-dione-Based Hydroxamic Acids as Selective Histone Deacetylase-6 Inhibitors for Treatment of Non-Small Cell Lung Cancer” (J Med Chem, 2019).

The subject of series [1] is A549. Description: Induction of apoptosis in human A549 cells assessed as early apoptotic cells at 4 uM after 24 hrs by Annexin V/propidium iodide staining-based flow cytometric analysis (reference value: 1.2%). The class given is functional. Background: Flow cytometry measures light scatter and fluorescence of single cells or particles in a stream.
Series [2] deals with A549. In words: Induction of apoptosis in human A549 cells assessed as viable cells at 4 uM after 24 hrs by Annexin V/propidium iodide staining-based flow cytometric analysis (reference value: 96.2%). The class given is functional.
In series [3] the test system is Lewis lung carcinoma cell line. Description: Antitumor activity against mouse LL/2 cells implanted in C57BL/6 mouse assessed as tumor growth inhibition at 20 mg/kg, po qd administered for 21 consecutive days co-administered with paclitaxel at 10 mg/kg, ip qd administered for 5 days relative to control. The format is functional.
A short description of series [4]: Drug uptake in C57BL/6 mouse kidney at 40 mg/kg, po administered via gavage co-administered with paclitaxel at 10 mg/kg, ip by LC-MS/MS analysis. The class given is ADME, organism-based. The conditions noted are these: in vivo.
A further series addresses T1, Histone deacetylase 8 (Homo sapiens, UniProt Q9BY41).
T1 sequence (Q9BY41 whole entry): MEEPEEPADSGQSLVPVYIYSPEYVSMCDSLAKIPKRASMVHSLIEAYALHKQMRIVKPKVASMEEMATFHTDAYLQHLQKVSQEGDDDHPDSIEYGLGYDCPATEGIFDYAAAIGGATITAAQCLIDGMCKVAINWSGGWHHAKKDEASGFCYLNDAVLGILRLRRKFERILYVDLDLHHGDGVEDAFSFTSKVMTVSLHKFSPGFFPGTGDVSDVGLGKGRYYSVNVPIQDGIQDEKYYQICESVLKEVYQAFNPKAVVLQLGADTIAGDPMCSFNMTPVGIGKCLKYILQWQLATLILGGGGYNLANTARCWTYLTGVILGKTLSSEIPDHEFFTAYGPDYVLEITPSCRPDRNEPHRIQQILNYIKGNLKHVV
Description: Inhibition of human full-length recombinant HDAC8 expressed in baculovirus infected Sf9 insect cells using fluorogenic peptide RHKAcKAc as substrate after 2 hrs.

Series [5] deals with A549. In words: Induction of apoptosis in human A549 cells assessed as late apoptotic cells at 4 uM after 24 hrs by Annexin V/propidium iodide staining-based flow cytometric analysis (reference value: 1.6%). The class given is functional.
The test system of series [6] is A549. In words: Induction of apoptosis in human A549 cells assessed as late apoptotic cells at 4 uM after 24 hrs in presence of paclitaxel by Annexin V/propidium iodide staining-based flow cytometric analysis (reference value: 1.6%). The class given is functional.
Series [7] in a line: AUC (0 to 24 hrs) in C57BL/6 mouse liver at 40 mg/kg, po administered via gavage by LC-MS/MS analysis. The class given is ADME, organism-based. On the set-up: dose 40 mg/kg, time < 24 hr, route oral. The conditions noted are these: in vivo.
In series [8] the test system is A549. Description: Cytotoxicity against human A549 cells after 72 hrs by MTT assay. The conditions noted are these: A549, 72 h. The format is functional, cell-based. An outline of the steps: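 Human A549 lung cancer cells exposed to serial dilutions of inhibitor at 37 °C for 72 h. Cytotoxicity expressed as IC50.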
On the technique in general: Tetrazolium assays rely on reduction of a dye to a coloured formazan, in cell work by metabolically active cells.

A short description of series [9]: Drug uptake in C57BL/6 mouse plasma at 40 mg/kg, po administered via gavage co-administered with paclitaxel at 10 mg/kg, ip by LC-MS/MS analysis. The conditions noted are these: in vivo. The class given is ADME, organism-based.
A short description of series [10]: Drug uptake in C57BL/6 mouse plasma at 40 mg/kg, po administered via gavage by LC-MS/MS analysis. The format is ADME, organism-based. The conditions noted are these: in vivo.
The test system of series [11] is Lewis lung carcinoma cell line. In words: Induction of apoptosis in mouse LL/2 cells assessed as early apoptotic cells at 4 uM after 24 hrs in presence of paclitaxel by Annexin V/propidium iodide staining-based flow cytometric analysis (reference value: 1.8%). The class given is functional.
Series [12] can be described thus: Ratio of compound AUC (0 to 24 hrs) to ACY-1215 AUC (0 to 24 hrs) in C57BL/6 mouse lung at 40 mg/kg, po administered via gavage by LC-MS/MS analysis. The class given is ADME, organism-based. The conditions noted are these: in vivo.
Series [13] relates to A549. Description: Induction of apoptosis in human A549 cells assessed as necrotic cells at 4 uM after 24 hrs in presence of paclitaxel by Annexin V/propidium iodide staining-based flow cytometric analysis (reference value: 1.1%). The class given is functional.
Series [14] has as its system Lewis lung carcinoma cell line. In words: Induction of apoptosis in mouse LL/2 cells assessed as late apoptotic cells at 4 uM after 24 hrs in presence of paclitaxel by Annexin V/propidium iodide staining-based flow cytometric analysis (reference value: 8.7%). The format is functional.
Series [15] has as its system Lewis lung carcinoma cell line. In words: Cytotoxicity against mouse LL/2 cells after 72 hrs by MTT assay. The format is functional, cell-based.
Series [16] addresses T2, Protein deacetylase HDAC6 (Homo sapiens, UniProt Q9UBN7).
T2 sequence (Q9UBN7 whole entry): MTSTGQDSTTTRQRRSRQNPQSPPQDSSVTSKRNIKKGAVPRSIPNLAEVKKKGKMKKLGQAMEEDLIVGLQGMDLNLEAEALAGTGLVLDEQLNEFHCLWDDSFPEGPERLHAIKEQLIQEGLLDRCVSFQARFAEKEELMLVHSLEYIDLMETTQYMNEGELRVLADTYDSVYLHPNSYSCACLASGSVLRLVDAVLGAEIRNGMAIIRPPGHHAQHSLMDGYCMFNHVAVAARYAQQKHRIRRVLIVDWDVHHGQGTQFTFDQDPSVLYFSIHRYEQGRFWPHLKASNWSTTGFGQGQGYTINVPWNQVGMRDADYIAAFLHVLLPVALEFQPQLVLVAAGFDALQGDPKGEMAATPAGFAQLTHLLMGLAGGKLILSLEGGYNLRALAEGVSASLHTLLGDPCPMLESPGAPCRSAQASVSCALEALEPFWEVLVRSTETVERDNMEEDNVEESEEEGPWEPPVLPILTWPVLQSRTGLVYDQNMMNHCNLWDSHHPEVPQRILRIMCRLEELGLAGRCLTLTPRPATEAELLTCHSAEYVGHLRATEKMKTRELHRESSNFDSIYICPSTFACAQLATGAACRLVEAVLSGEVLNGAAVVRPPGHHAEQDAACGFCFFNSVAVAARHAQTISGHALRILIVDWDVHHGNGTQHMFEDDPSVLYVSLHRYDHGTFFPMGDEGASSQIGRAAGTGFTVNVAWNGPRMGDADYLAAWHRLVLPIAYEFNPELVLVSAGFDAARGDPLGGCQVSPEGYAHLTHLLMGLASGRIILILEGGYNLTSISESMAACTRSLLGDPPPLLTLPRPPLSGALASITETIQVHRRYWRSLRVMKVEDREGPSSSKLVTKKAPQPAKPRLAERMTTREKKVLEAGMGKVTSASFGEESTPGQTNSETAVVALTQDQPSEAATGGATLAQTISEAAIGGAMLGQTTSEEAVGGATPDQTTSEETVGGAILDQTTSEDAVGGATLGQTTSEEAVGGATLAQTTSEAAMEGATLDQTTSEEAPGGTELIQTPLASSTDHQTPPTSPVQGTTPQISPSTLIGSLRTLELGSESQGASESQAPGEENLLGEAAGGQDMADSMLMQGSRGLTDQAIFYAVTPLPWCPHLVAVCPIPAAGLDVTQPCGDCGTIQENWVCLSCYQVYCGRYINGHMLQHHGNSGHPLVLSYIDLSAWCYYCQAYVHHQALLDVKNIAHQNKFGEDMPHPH
In words: Competitive inhibition of human full-length recombinant HDAC6 expressed in baculovirus infected Sf9 insect cells using Boc-Lys (Ac)-AMC as substrate preincubated for 10 mins followed by substrate addition and measured after 30 mins by fluorescence assay.

Usually TGI stands for the reduction of tumour growth relative to the control group. By IC50 is commonly meant the concentration that gives 50% inhibition. In general, Ki refers to a measure of affinity in units of concentration, obtained from inhibition or displacement. With `O=C(NO)c1ccc(Cn2c(=O)n(CCc3ccccc3)c(=O)c3ccccc32)cc1`, the Activity in the series on A549 [1] came out at 1.3%; with A549 [2] it was 97.4%; in the series with A549 [5], 0.7%; with A549 [6] it was 1.3%; in series [11], 8.8%; with A549 [13], 0.5%. Moreover, the Activity in [14] is 21.2%. The TGI in [3] amounted to 67.5%. Besides, the Drug uptake in series [4] is recorded as 392 ng/g. Further, the IC50 came out at 0.309 µM at Histone deacetylase 8, 7.87 µM in the series on A549 [8] and 7.87 µM in series [15]. This compound also returned an AUC in series [7] of 6395 ng·h/g. The Cp in series [9] is 160 ng/mL; in series [10], 13 ng/mL. The “Ratio AUC” value in series [12] was 2.1. Also, the Ki in [16] is 0.0016 µM.
